The source of these data is ChEMBL document CHEMBL2010764, “Novel alkynylphosphonate analogue of calcitriol with potent antiproliferative effects in cancer cells and lack of calcemic activity” (ACS Med Chem Lett, 2011).

The structures appear in SMILES notation. The source made the active and inactive calls. The calls are words filed in the database; no cut-off is given here. A value given as a limit tells only on which side of the number the result lay.

Series [1] deals with HN12. As to the kind of experiment: Antiproliferative activity against human HN12 cells assessed as decrease in cell number at 1 nM after 72 hrs by hemocytometeric analysis. The format is functional, cell-based. In a few lines:
(§1)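 Cells exposed to the test agent or isopropanol vehicle over 72 h, across 0.1–100 nM; proliferation expressed as percentage of vehicle. Experiments repeated at least three times per cell line; one-way ANOVA with Bonferroni post-test.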

Series [2] can be described thus: Antiproliferative activity against human HN12 cells assessed as decrease in cell number after 72 hrs by WST assay. The format is functional, cell-based. To be noted: HN12, 72 h.
The test system of series [3] is T98G. As to the kind of experiment: Antiproliferative activity against human T98G cells assessed as decrease in cell number after 72 hrs by WST assay. The format is functional, cell-based. An outline of the steps: as §1
Series [4] relates to T47D. As to the kind of experiment: Antiproliferative activity against human T47D cells assessed as decrease in cell number after 72 hrs by WST assay. The series is classed as functional, cell-based.
Series [5] in a line: Antiproliferative activity against mouse LM05e cells assessed as decrease in cell number after 72 hrs by WST assay. The format is functional, cell-based.
Series [6] concerns T98G. As to the kind of experiment: Antiproliferative activity against human T98G cells harboring plasmid silencing VDR assessed as decrease in cell number at 10 nM after 72 hrs by WST assay. The series is classed as functional, cell-based. In a few lines:
(§2)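 T98G cells transfected with VDR-silencing shRNA plasmid or scrambled shRNA plasmid. 48 h after transfection, treated with 10 nM agent or vehicle, then counted 72 h after treatment. Triplicate wells, three independent experiments; mean ± SE. VDR knockdown was checked on lysates taken 48 h after transfection with 2 or 4 μg plasmid.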

The test system of series [7] is T98G. As to the kind of experiment: Antiproliferative activity against human T98G cells harboring scrambled shRNA assessed as decrease in cell number at 10 nM after 72 hrs by WST assay. The format is functional, cell-based. An outline of the steps: as §2
Series [8] concerns Mus musculus. As to the kind of experiment: Hypercalcemic activity in CF1 mouse assessed as increase in plasma calcium level at 5 ug/kg, ip qd for 5 days measured after 96 hrs. The format is functional, organism-based. In a few lines:
(§3)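 Mice (n = 5/group) received daily intraperitoneal injections of agent or isopropanol vehicle at 5 or 20 μg/kg body weight for 5 days. Blood was taken before dosing (0 h) and at 24, 48, 72 and 96 h. Plasma calcium was read by Arsenazo III absorbance. Means ± SE; experiment repeated twice.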

Series [9] concerns Mus musculus. As to the kind of experiment: Toxicity in CF1 mouse assessed as mortality at 5 ug/kg, ip qd for 5 days. The format is organism-based. The settings on record: in vivo, 0.005 mg/kg, 120 h. An outline of the steps: (§4)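 Mice in three groups (n = 5/group) received daily intraperitoneal injections of test agent, calcitriol, or isopropanol vehicle at 5 or 20 μg/kg body weight for 5 days. Survival was followed through the examination period, with blood sampled before dosing and at 24, 48, 72 and 96 h for plasma calcium (Arsenazo III absorbance). Liver, duodenum, lungs and kidneys were inspected macroscopically.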

The subject of series [10] is Mus musculus. As to the kind of experiment: Hypercalcemic activity in CF1 mouse assessed as increase in plasma calcium level at 20 ug/kg, ip qd for 5 days measured after 96 hrs. The series is classed as functional, organism-based. In a few lines:
as §3

Series [11] has as its system Mus musculus. As to the kind of experiment: Toxicity in CF1 mouse assessed as mortality at 20 ug/kg, ip qd for 5 days. To be noted: in vivo, 0.02 mg/kg, 120 h. The series is classed as organism-based. An outline of the steps: as §4
The test system of series [12] is Mus musculus. As to the kind of experiment: Toxicity in CF1 mouse assessed as morphological alterations in liver at 5 to 20 ug/kg, ip qd for 5 days measured after 15 days. The format is organism-based. To be noted: in vivo, 360 h. An outline of the steps:
(§5)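 Mice dosed intraperitoneally once daily for 5 days at 5 or 20 μg/kg in isopropanol vehicle. Liver, duodenum, lungs and kidneys were inspected visually for macroscopic morphological alterations after treatment.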

In series [13] the test system is Mus musculus. As to the kind of experiment: Toxicity in CF1 mouse assessed as morphological alterations in duodenum at 5 to 20 ug/kg, ip qd for 5 days measured after 15 days. The format is organism-based. The settings on record: in vivo, 360 h. An outline of the steps: as §5
For series [14], the system named is Mus musculus. As to the kind of experiment: Toxicity in CF1 mouse assessed as morphological alterations in lung at 5 to 20 ug/kg, ip qd for 5 days measured after 15 days. To be noted: in vivo, 360 h. The series is classed as organism-based. An outline of the steps:
as §5

In series [15] the test system is Mus musculus. As to the kind of experiment: Toxicity in CF1 mouse assessed as morphological alterations in kidney at 5 to 20 ug/kg, ip qd for 5 days measured after 15 days. The series is classed as organism-based. To be noted: in vivo, 360 h. In a few lines:
as §5

The subject of series [16] is HCT-116. As to the kind of experiment: Antiproliferative activity against human HCT116 cells assessed as decrease in cell survival at 0.1 to 100 nM after 72 hrs by WST1 assay. The series is classed as functional, cell-based. In a few lines:
as §1

The test system of series [17] is LM3. As to the kind of experiment: Antiproliferative activity against mouse LM3 cells assessed as decrease in cell survival at 0.1 to 100 nM after 72 hrs by WST1 assay. The series is classed as functional, cell-based. An outline of the steps: as §1
(In general: Formazan colour is commonly taken as a measure of viable cells.)

Series [18] deals with SVEC vGPCR (Mouse). As to the kind of experiment: Antiproliferative activity against mouse SVEC vGPCR cells assessed as decrease in cell number after 72 hrs by WST assay.
A short description of series [19]: Cmax in mouse at 5 ug/kg. The format is ADME, organism-based. Further details: dose 5 ug/kg. The settings on record: in vivo, 0.005 mg/kg.
The nature of series [20]: AUC in mouse at 5 ug/kg. The format is ADME, organism-based. The settings on record: plasma, 0.005 mg/kg.
Series [21] deals with Mus musculus. As to the kind of experiment: Hypercalcemic activity in CF1 mouse assessed as increase in plasma calcium level at 5 to 20 ug/kg, ip qd for 5 days measured after 96 hrs. The format is functional, organism-based. An outline of the steps:
as §3

Series [22] has as its system Mus musculus. As to the kind of experiment: Toxicity in CF1 mouse assessed as mortality at 5 to 20 ug/kg, ip qd for 5 days. The format is organism-based. To be noted: in vivo, 120 h. In a few lines:
as §4

In general, IC50 refers to the midpoint of a concentration-inhibition curve. On to `C=C1/C(=C\C=C2/CCC[C@]3(C)[C@@H]([C@H](C)CC#CP(=O)(OCC)OCC)CC[C@@H]23)C[C@@H](O)C[C@@H]1O`, for which the outcome in [1], in [6] and in [7] was Active. The half-maximal inhibitory concentration (IC50) in series [2] turned out to be 0.0223 µM; in series [3], 0.0361 µM; in series [4], 0.00478 µM; in series [5] it was 0.00168 µM; in series [18] it was 0.113 µM. The outcome in series [8], in [10], in series [16] and in series [17] was inactive. In addition, the Activity result in series [9], in [11], in series [12], in series [13], in series [14] and in series [15] was “Non-toxic” in each case.

As a reminder, the Cmax is the highest concentration seen after dosing. Usually AUC stands for the area under the concentration-time curve, a measure of exposure. A high value points to more exposure. With `C=C1/C(=C\C=C2/CCC[C@]3(C)[C@@H]([C@H](C)CCCC(C)(C)O)CC[C@@H]23)C[C@@H](O)C[C@@H]1O` [CALCITRIOL], the Cmax in series [19] is more than 10 ng/mL. The same molecule displayed an AUC in series [20] of more than 0.04 µg·h/mL. The outcome in series [21] was Active. The Activity result in series [22] is “Toxic”.
